Laboratory results taken from ChEMBL document CHEMBL1134485, “Diguanidino and "reversed" diamidino 2,5-diarylfurans as antimicrobial agents” (2001).
Values after ≈ are worked out from the molar mass of the structure shown.

Key:
Aspergillus fumigatus [1] = assay: Antimicrobial activity against Aspergillus fumigatus (MIC); format: functional
Candida albicans [2] = assay: In vitro minimum fungicidal concentration against Candida albicans.; format: functional
Summary of the method: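 Yeast MFC: after broth macrodilution (RPMI 1640/MOPS pH 7.0, 0.5 × 10³ to 2.5 × 10³ CFU/mL, 35 °C, 48 h or 72 h for C. neoformans, drug 100 to 0.09 µg/mL), 100 µL from tubes with complete inhibition plated on Sabouraud agar; lowest concentration yielding three or fewer colonies recorded.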

Candida albicans [3] = assay: In vitro minimum inhibitory concentration against Candida albicans.; format: functional
[4] = test system: Mycobacterium tuberculosis; assay: In vitro minimum inhibitory concentration required to inhibit Mycobacterium tuberculosis; format: functional
Summary of the method: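 M. tuberculosis H37Rv grown in BACTEC 12B medium; fluorometric broth microdilution (Microplate Alamar Blue Assay). […] MIC = lowest concentration reducing relative fluorescence units by ≥90% relative to control culture. Testing done by TAACF.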

Nucleic Acid [5] = test system: Nucleic Acid
Nucleic Acid [6] = test system: Nucleic Acid; remark: listed apart in the source
Aspergillus fumigatus [7] = assay: In vitro minimum fungicidal concentration required to inhibit Aspergillus fumigatus(MFC); format: functional
Summary of the method: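 Mould MFC: 100 µL aliquots from macrodilution tubes (RPMI 1640/MOPS pH 7.0, 0.5 × 10³ to 2.5 × 10³ CFU/mL conidial inoculum, 30 °C, 48-72 h, drug 100 to 0.09 µg/mL) showing complete growth inhibition plated on Sabouraud agar; MFC taken as lowest drug concentration giving three or fewer colonies.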

Row | SMILES | MIC (Aspergillus fumigatus [1]) [µg/mL] | MFC (Candida albicans [2]) [µg/mL] | MIC (Candida albicans [3]) [µg/mL] | MIC [4] [µg/mL] | ΔTm (Nucleic Acid [5]) | ΔTm (Nucleic Acid [6]) | MFC (Aspergillus fumigatus [7]) [µg/mL]
1 | N=C(Nc1ccc(-c2ccc(-c3ccc(NC(=N)c4ccccn4)cc3Cl)o2)c(Cl)c1)c1ccccn1 | > 100 | > 100 | 100 (≈ 190 µM) | 8 (≈ 15.2 µM) | 5.2 | 0 | 
2 | COc1cc(NC(=N)c2ccccn2)ccc1-c1ccc(-c2ccc(NC(=N)c3ccccn3)cc2OC)o1 | ≤ 1 | ≤ 1 | ≤ 1 | ≤ 1 | 19 | 7.8 | ≤ 1
